As a reminder, the GI50 is the concentration that inhibits growth by half. Read a high GI50 as less potent growth inhibition. One may read the TGI as the concentration at which net growth stops.

Where only a bound is given, the exact number is not on record here.

This is an account of results in ChEMBL document CHEMBL1821594, “Synthesis and anticancer evaluation of novel 2-cyclopropylimidazo[2,1-b][1,3,4]-thiadiazole derivatives” (2011).

One experiment relates to MDA-MB-231. Put plainly: Antitumor activity against human MDA-MB-231 cells after 48 hrs by SRB assay. The format is functional. The note with it: MDA-MB-231, 48 h. Put shortly: (§1)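 Cells grown in RPMI 1640 with 5% FBS and 2 mM L-glutamine and seeded at 5000–40,000 cells/well according to doubling time. They were preincubated 24 h at 37 °C, 5% CO2, then exposed to DMSO-solubilized compound for 48 h. Adherent cells were fixed with cold TCA (10% final), suspension cells with 16% final. Stained with 0.4% SRB; absorbance at 515 nm. Percent growth calculated against time-zero and control plates.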
A general note: Sulforhodamine B stains cellular protein and so reports cell mass.

A further experiment deals with BT-549. Kind of experiment: Antitumor activity against human BT549 cells after 48 hrs by SRB assay. The note with it: BT-549, 48 h. Format: functional. The essentials: as §1
Setting [1] is: read-out: LC50 (the source's name).

`Clc1ccc(-c2nc3sc(C4CC4)nn3c2Br)cc1`: the GI50 is 6.59 µM in the experiment with MDA-MB-231 and 4.07 µM in the experiment with BT-549. The total growth inhibition concentration (TGI) in the experiment on MDA-MB-231 and in the experiment with BT-549 was over 100 µM in each case. In addition, the CC50 in the experiment with MDA-MB-231 (setting [1]) and in the experiment on BT-549 (setting [1]) was over 100 µM in each case.
